Source: PubChem BioAssay
Calls of active or inactive are those of the source.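 Rule for the calls, unless noted: active = visually confirmed hit in the image check and inhibition above 20%; inconclusive = visually confirmed hit but inhibition not above 20%; inactive = no visual hit in the image check.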

Assays:
[1] = inhibitors of TNFa-induced NFkB p65 translocation, primary screen, imaging, HUVEC, MLSMR starter and 10KST1 sets (AID 438;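 active = inhibition above 20% together with a positive visual image hit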;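 note: compound added about 3h40 before a 20 min TNFalpha stimulation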;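 for inhibition: signal is the nuclear over cytoplasmic p65 intensity ratio per well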); conditions: HUVEC TNFa-induced p65 nuclear translocation; cell count: measured here: nuclei count (cytotoxicity indicator), at 2.08 µM; inhibition: at 2 µM, stronger effect = higher value, 0% TNFa-plus-vehicle, 100% no-TNFa wells
[2] = inhibitors of mutant huntingtin aggregation, primary screen, imaging, exon1htt(103Q)mCFP cells, high-content imaging (AID 483;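 active = visual image review flags a hit and inhibition of aggregation exceeds 20%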;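 note: compound exposure lasted 3 days before fixation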;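 for nuclei count: percent of the per-plate median nuclei count of sample wells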); conditions: exon1htt(103Q)mCFP cell line, aggregate imaging, at 2 µM; inhibition of aggregation: stronger effect = higher value; nuclei count: measured here: cell count, toxicity
[3] = inhibitors of E-selectin induction by TNFa, primary screen, imaging, HUVEC, immunofluorescence, MLSMR starter and 10KST1 sets (AID 487); conditions: HUVEC TNFalpha-induced E-selectin immunofluorescence imaging, at 2 µM; inhibition: stronger effect = higher value; nuclei count: measured here: cell number, toxicity;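 for inhibition: signal is fraction of cell area covered by stained E-selectin grains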;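 for nuclei count: 100% = median nuclei count of all wells on the same plate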
[4] = target: Voltage-gated potassium channel subunit beta-2 (Rattus norvegicus) (UniProt P62483); experiment: KvBeta enzyme negative modulators, primary screen, biochemical, NADPH fluorescence (AID 622;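 active = fluorescence slope higher than the sample average by over 3 SD, cut at about -0.22 in these data, passing the limit was not always enough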;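 note: slope of raw intensity against log time taken from 70 to 1610 s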); conditions: recombinant KvBeta, 4-cyanobenzaldehyde reduction, at 10 µM, stronger effect = higher value
[5] = target: Voltage-gated potassium channel subunit beta-2 (Rattus norvegicus) (UniProt P62483); experiment: KvBeta positive modulators, primary screen, biochemical, NADPH fluorescence (AID 623;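 active = NADPH fluorescence slope more negative than the mean of all samples by about 3 SD, 99.7% confidence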;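 note: fluorescence intensity change per second fitted from 20 to 320 s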); conditions: Recombinant KvBeta, NADPH fluorescence decrease slope, 10 min; at 10 µM; stronger effect = lower value
[6] = target: Muscarinic acetylcholine receptor M4 (Homo sapiens) (UniProt P08173); experiment: compounds altering M4/GIRK thallium flux, either direction, primary screen, M4 allosteric agonist project, cell-based, HEK293 M4/GIRK, BTC-AM (AID 625;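 active = fluorescence slope after compound addition differing from the mean of all tested samples at 99.7% confidence, mostly higher but some lower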;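 note: thallium influx through GIRK channels coupled to M4 in HEK293 cells with BTC-AM dye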); conditions: at 10 µM, actives lie on both sides
In short: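 Material: HEK293 cells with M4 receptor and GIRK channels; Times: cells overnight at 37 °C, BTC-AM loading 1 h, reads 2 min total; Technique: kinetic BTC-AM fluorescence sampled at 1 Hz, 10 s pre-addition baseline; Read-out basis: slope over 15–24 s of trace normalized to starting intensity; Controls: carbachol positive, DMSO negative.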

[7] = inhibitors of Sendai virus-induced IRF3 signaling, primary screen, TLR/RLR signaling modifier project, cell-based, Sendai virus stimulus, luciferase, 10K MLSCN set (AID 602276;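 active = inhibition at or above 50% at 10 µM; inactive = inhibition below 50%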;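 note: firefly luciferase from ISG56 promoter only with Renilla not read in this screen; 0% = Sendai virus plus DMSO and 100% = medium plus DMSO without virus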); conditions: HEK293 RL24 IRF3 luciferase reporter, at 10 µM, stronger effect = higher value
[8] = inhibitors of poly I:C-induced TLR3 signaling, primary screen, cell-based, poly I:C stimulus, luciferase, 10K MLSCN set (AID 602277;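 active = inhibition of the reporter signal at or above 50%; inactive = inhibition below 50%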); conditions: HEK293-TLR3 RL24 IRF3 luciferase reporter, at 10 µM, stronger effect = higher value

Sequence of Muscarinic acetylcholine receptor M4 (Homo sapiens) (P08173 whole entry, looked up): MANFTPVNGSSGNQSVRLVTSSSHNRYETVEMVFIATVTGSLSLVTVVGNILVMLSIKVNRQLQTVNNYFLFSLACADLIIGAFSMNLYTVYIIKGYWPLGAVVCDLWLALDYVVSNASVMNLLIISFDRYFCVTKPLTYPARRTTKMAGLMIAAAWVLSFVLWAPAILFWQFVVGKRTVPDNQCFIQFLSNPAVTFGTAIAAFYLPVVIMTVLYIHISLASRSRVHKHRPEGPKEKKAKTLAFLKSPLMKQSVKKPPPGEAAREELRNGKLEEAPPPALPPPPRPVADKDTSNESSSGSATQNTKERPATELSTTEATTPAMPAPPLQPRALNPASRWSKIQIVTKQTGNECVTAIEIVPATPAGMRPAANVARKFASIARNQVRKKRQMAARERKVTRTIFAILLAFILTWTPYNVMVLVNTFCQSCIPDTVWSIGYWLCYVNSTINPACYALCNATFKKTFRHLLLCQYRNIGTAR
Sequence of Voltage-gated potassium channel subunit beta-2 (Rattus norvegicus) (P62483 whole entry, looked up): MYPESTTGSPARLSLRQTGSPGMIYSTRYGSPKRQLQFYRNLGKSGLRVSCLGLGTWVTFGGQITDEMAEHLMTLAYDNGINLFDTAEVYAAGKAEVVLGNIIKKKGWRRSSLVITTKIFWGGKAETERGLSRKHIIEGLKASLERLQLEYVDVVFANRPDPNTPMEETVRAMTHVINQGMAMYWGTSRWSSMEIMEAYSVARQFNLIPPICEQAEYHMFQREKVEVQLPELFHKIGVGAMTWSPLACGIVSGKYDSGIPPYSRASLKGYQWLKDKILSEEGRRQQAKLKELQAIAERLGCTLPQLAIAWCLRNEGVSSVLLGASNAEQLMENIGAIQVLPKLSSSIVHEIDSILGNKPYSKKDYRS

SMILES | cell count [1] | inhibition [1] | inhibition of aggregation [2] | nuclei count [2] [%] | inhibition [3] | nuclei count [3] [%] | fluorescence slope [4] | NADPH fluorescence slope [5] | fluorescence slope [6] | inhibition [7] | inhibition [8]
O=C(CSc1nnc2sc3ccccc3n12)c1ccco1 | 308 | 1.9% (inactive) | 23.4% (inactive) | 83.3 | 19.6% (inactive) | 91.6 | -0.293 (inactive) | -5e-05 (inactive) | 0.00582 (inactive) | -17.8% (inactive) | -83.7% (inactive)
CN1CCN(S(=O)(=O)c2ccc(Sc3nnc(-c4cccs4)n3-c3ccccc3)nc2)CC1 | 603 | -11% (inactive) | -9% (inactive) | 104 | -140% (inactive) | 142 | -0.245 (inactive) | -2e-05 (inactive) | 0.00549 (inactive) | 1.81% (inactive) | 4.54% (inactive)
COC(=O)C1=C(C)N(c2ccc(C(=O)OC)cc2)C(=O)C1 | 734 | 4% (inactive) | -26.4% (inactive) | 87.2 | 23.7% (inactive) | 105 | -0.567 (inactive) | -4e-05 (inactive) | 0.00678 (inactive) | 16.3% (inactive) | 6.55% (inactive)
Cc1ccc(Cn2ccc(NC(=O)c3noc4c3CCCC4)n2)cc1 | 246 | -0.8% (inactive) | -6.8% (inactive) | 97.7 | 44.7% (inactive) | 117 | -0.539 (inactive) | -3.2e-05 (inactive) | 0.00747 (inactive) | 10% (inactive) | -98.2% (inactive)
CCn1c(SCC(=O)NCc2ccco2)nc2c(c1=O)SC(C)C2 (centres undefined) | 368 | 8.3% (inactive) | -2.9% (inactive) | 101 | -14.8% (inactive) | 115 | -0.4 (inactive) | -0.000131 (inactive) | 0.0058 (inactive) | 4.07% (inactive) | 9.1% (inactive)
COc1ccccc1N1CCN(C(=O)C2CC=CCC2C(=O)O)CC1 (centres undefined) | 444 | -1.8% (inactive) | -7.5% (inactive) | 87.8 | 24.2% (inactive) | 44.5 | -0.454 (inactive) | -1.2e-05 (inactive) | 0.00504 (inactive) | 18.1% (inactive) | 16.3% (inactive)
CC(=O)Nc1ccc2nc(-c3cccnc3)[nH]c2c1 | 435 | -3.2% (inactive) | -1.8% (inactive) | 106 | -9.3% (inactive) | 116 | -0.571 (inactive) | 1.8e-05 (inactive) | 0.00606 (inactive) | -7.23% (inactive) | -16.4% (inactive)
COc1cc(OC)cc(-c2nc3cc(C)ccc3o2)c1 | 424 | 1.7% (inactive) | -2% (inactive) | 90.1 | -55.4% (inactive) | 99.4 | -0.55 (inactive) | -4.6e-05 (inactive) | 0.00552 (inactive) | -23.5% (inactive) | -45.9% (inactive)
COC(=O)c1cc(-c2c(C)nn(-c3ccccc3)c2C)n[nH]1 | 391 | 1.1% (inactive) | -8.1% (inactive) | 111 | 8.5% (inactive) | 95.5 | -0.447 (inactive) | 2.5e-05 (inactive) | 0.00494 (inactive) | -13.2% (inactive) | -66.7% (inactive)
Cc1cccc(C)c1OCc1nnc2c3cnn(C)c3ncn12 | 456 | 8.1% (inactive) | -5.7% (inactive) | 97.5 | -299% (inactive) | 125 | -0.533 (inactive) | -0.000169 (inactive) | 0.0037 (inactive) | -9.31% (inactive) | -26.9% (inactive)
O=S(=O)(c1ccc(OCC(O)CN2CCC(Cc3ccccc3)CC2)cc1)N1CCOCC1 (centres undefined) | 730 | 4.8% (inactive) | -9.9% (inactive) | 120 | -22.7% (inactive) | 116 | -0.46 (inactive) | -4e-06 (inactive) | 0.00575 (inactive) | -3.87% (inactive) | 3.35% (inactive)
O=C(C1CCN(S(=O)(=O)c2cccnc2)CC1)N1CCN(c2ccc(Cl)cc2)CC1 | 447 | -1.6% (inactive) | 11.5% (inactive) | 109 | -26.1% (inactive) | 100 | -0.447 (inactive) | 3.3e-05 (inactive) | 0.00572 (inactive) | 7.3% (inactive) | -25.5% (inactive)
c1ccc(-c2noc(-c3cccnc3)n2)nc1 | 359 | -2.1% (inactive) | 0.3% (inactive) | 102 | -85.3% (inactive) | 96.9 | -0.575 (inactive) | -4.4e-05 (inactive) | 0.00712 (inactive) | 0.927% (inactive) | -38.1% (inactive)
c1ccc(-n2nnnc2OCCOc2nnnn2-c2ccccc2)cc1 | 172 | -10.5% (inactive) | 11.5% (inactive) | 102 | -5.3% (inactive) | 83.1 | -0.562 (inactive) | -6.2e-05 (inactive) | 0.00376 (inactive) | 14.3% (inactive) | 23.8% (inactive)
